Experiments:
[1] = Selectivity index, ratio of CC50 for mock-infected human MT2 cells to IC50 for HIV1 NL4.3-Ren infected in human MT2 cells; type: functional
[2] = tested on: Human immunodeficiency virus 1; assay: Antiviral activity against HIV1 NL4.3-Ren infected in human MT2 cells assessed as inhibition of viral growth measured 48 hrs post infection by luminometry; type: functional, organism-based; settings: Human immunodeficiency virus 1, NL4.3-Ren, MT2, 48 h
Procedure, shortened: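 MT-2 cells infected with X4-tropic HIV-1 NL4.3-Ren supernatant produced in 293T cells. Fivefold serial dilutions from 100 to 0.032 μM were tested. At 48 h postinfection, cells were lysed and Renilla luciferase RLU were measured. IC50 was fitted from the dose–response curve; values are the mean of at least three independent experiments.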

[3] = Cytotoxicity against mock-infected human MT2 cells assessed as reduction in cell viability incubated for 48 hrs by cell-titer Glo assay; type: cell-based
Procedure, shortened: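 Uninfected MT-2 cells received RPMI medium instead of viral supernatant and were treated in parallel with the same fivefold dilutions (100–0.032 μM). […] Values are the mean of at least three independent experiments.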

[4] = tested on: Human immunodeficiency virus 1; assay: Antiviral activity against HIV1 NL4.3-Ren infected in human MT2 cells assessed as inhibition of viral growth by measuring relative luminescence units at 10 uM measured 48 hrs post infection by luminometry relative to untreated control; type: functional; set-up: scale not given: the % may be the effect or the level left
[5] = tested on: Human immunodeficiency virus 1; assay: Antiviral activity against HIV1 NL4.3-Ren infected in human MT2 cells assessed as inhibition of viral growth at 10 uM measured 48 hrs post infection by luminometry; type: functional; settings: Human immunodeficiency virus 1, NL4.3-Ren, MT2, 48 h

Structure (SMILES)	Ratio CC50/IC50 [1]	IC50 [2] [µM]	CC50 at 48 h [3] [µM]	Activity [4] [%]	inhibition at 10 µM [5] [%]
C=C(C=O)[C@@H]1CC[C@]2(C)CC[C@]3(C)[C@H](CC[C@@H]4[C@@]5(C)CCC(=O)C(C)(C)[C@@H]5[C@H](O)C[C@]43C)[C@@H]12	1.3	7.9	10.4	5	> 50
C=C(C=O)[C@@H]1CC[C@]2(C)CC[C@]3(C)[C@H](CC[C@@H]4[C@@]5(C)CCC(=O)C(C)(C)[C@@H]5CC[C@]43C)[C@@H]12	4.2	1.4	5.7	0	> 50
C=C(C=O)[C@@H]1CC[C@]2(COC(C)=O)CC[C@]3(C)[C@H](CC[C@@H]4[C@@]5(C)CC[C@H](O)C(C)(C)[C@@H]5CC[C@]43C)[C@@H]12	8.2	1.7	14.2	0	> 50
C=C(C)[C@@H]1CC[C@]2(C=O)CC[C@]3(C)[C@H](CC[C@@H]4[C@@]5(C)CCC(=O)C(C)(C)[C@@H]5CC[C@]43C)[C@@H]12 [BETULONAL]	4.8	4.2	20	–	> 50
C=C(C)[C@@H]1CC[C@]2(CO)CC[C@]3(C)[C@H](CC[C@@H]4[C@@]5(C)CCC(=O)C(C)(C)[C@@H]5CC[C@]43C)[C@@H]12 [BETULONE]	>24.5	4.1	> 100	–	> 50
C=C(C)[C@@H]1CC[C@]2(C(=O)O)CC[C@]3(C)[C@H](CC[C@@H]4[C@@]5(C)CC[C@H](OC(=O)CC(C)(C)C(=O)O)C(C)(C)[C@@H]5CC[C@]43C)[C@@H]12 [BEVIRIMAT]	>1000	0.01	> 10	–	> 50
C=C(C)[C@@H]1CC[C@]2(C)CC[C@]3(C)[C@@H](CC[C@@H]4[C@@]5(C)[C@@H](O)C[C@H](O)C(C)(C)[C@@H]5CC[C@]43C)[C@@H]12 [GLOCHIDIOL]	1.4	13.9	20	–	> 50
C=C1C(=O)O[C@@H]2C[C@]3(C)CC[C@]4(C)[C@H](CC[C@@H]5[C@@]6(C)CCC(=O)C(C)(C)[C@@H]6CC[C@]54C)[C@H]3[C@H]12 [OCHRACEOLIDE A]	>2.6	39	> 100	–	> 50
